Reference: ChEMBL document CHEMBL1629494, “New amino acid esters of salicylanilides active against MDR-TB and other microbes” (Eur J Med Chem, 2010)
Values after ≈ are worked out from the molar mass of the structure shown.

How the values were obtained:
[1] = system: Aspergillus fumigatus; experiment: Antifungal activity against Aspergillus fumigatus 231 after 24 hrs by broth microdilution method; format: functional; settings: Aspergillus fumigatus, 231, 24 h
[2] = system: Trichosporon beigelii; experiment: Antifungal activity against Trichosporon beigelii 1188 after 48 hrs by broth microdilution method; format: functional; settings: Trichosporon beigelii, 1188, 48 h
[3] = system: PBMC; experiment: Cytotoxicity against human PBMC after 24 hrs by MTT assay; format: cell-based
Method in brief: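 Human peripheral blood mononuclear cells in RPMI-1640 with 10% fetal calf serum, 2 mM L-glutamine and gentamicin, 37 °C, 5% CO2. Seeded at 1.5–2.0 × 10⁵ cells/well. After 24 h, treated overnight in serum-free medium. Viability by MTT (2 mg/mL, 4 h); formazan dissolved in DMSO; OD540 minus OD620. Cytotoxicity % = [1 − OD treated/OD control] × 100; IC50 from dose-response curves. Four parallels, two independent experiments.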

[4] = system: Pichia kudriavzevii; experiment: Antifungal activity against Candida krusei E28 after 48 hrs by broth microdilution method; format: functional; settings: E28, 48 h
[5] = system: Aspergillus fumigatus; experiment: Antifungal activity against Aspergillus fumigatus 231 after 48 hrs by broth microdilution method; format: functional; settings: Aspergillus fumigatus, 231, 48 h
[6] = system: Nakaseomyces glabratus; experiment: Antifungal activity against Candida glabrata 20/I after 48 hrs by broth microdilution method; format: functional
[7] = system: Mycobacterium tuberculosis; experiment: Antimycobacterial activity against Mycobacterium tuberculosis H37Rv 331/88 after 21 days by micromethod; format: functional; settings: H37Rv 331/88, 504 h
Method in brief: (§1)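 Micromethod in Sula semisynthetic medium, with compounds added as DMSO solutions at 1000, 500, 250, 125, 62, 32, 16, 8, 4, 2, 1, 0.5, 0.25. Inoculum dilutions: H37Rv 10^-3; M. avium 330/88 10^-5; M. kansasii 235/80 10^-4; M. kansasii 6509/96 10^-5. Incubated at 37 °C, read at 14 and 21 days, and at 7 days for M. kansasii. MIC was the lowest concentration inhibiting growth.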

[8] = system: Mycobacterium kansasii; experiment: Antimycobacterial activity against Mycobacterium kansasii 6509/96 after 7 days by micromethod; format: functional; settings: 6509/96, 168 h; method in brief: as §1
[9] = system: Trichophyton mentagrophytes; experiment: Antifungal activity against Trichophyton mentagrophytes after 24 hrs by broth microdilution method; format: functional
[10] = system: Pichia kudriavzevii; experiment: Antifungal activity against Candida krusei E28 after 24 hrs by broth microdilution method; format: functional; settings: E28, 24 h
[11] = system: Candida tropicalis; experiment: Antifungal activity against Candida tropicalis 156 after 48 hrs by broth microdilution method; format: functional; settings: Candida tropicalis, 156, 48 h
[12] = Lipophilicity, log P of the compound; format: physicochemical; settings: octanol/water
[13] = system: Mycobacterium avium; experiment: Antimycobacterial activity against Mycobacterium avium; format: functional
[14] = system: Staphylococcus aureus; experiment: Antibacterial activity against Staphylococcus aureus CCM 4516/08 after 24 hrs by broth microdilution method; format: functional; settings: CCM 4516/08, 24 h
Method in brief: (§2)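 Broth microdilution following […], with twofold compound dilutions in Mueller-Hinton bouillon. Incubated 24 and 48 h at 35 °C in the dark in a humid atmosphere. MIC (IC80) was taken as ≥80% growth reduction versus control, read visually and photometrically.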

[15] = system: Escherichia coli; experiment: Antibacterial activity against Escherichia coli CCM 4517 after 24 hrs by broth microdilution method; format: functional; settings: CCM 4517, 24 h; method in brief: as §2
[16] = system: Staphylococcus aureus; experiment: Antibacterial activity against Staphylococcus aureus CCM 4516/08 after 48 hrs by broth microdilution method; format: functional; settings: CCM 4516/08, 48 h; method in brief: as §2
[17] = system: Mycobacterium avium; experiment: Antimycobacterial activity against multidrug-resistant Mycobacterium avium 330/88 after 14 days by micromethod; format: functional; settings: 330/88, 336 h; method in brief: as §1
[18] = system: Staphylococcus aureus; experiment: Antibacterial activity against methicillin-resistant Staphylococcus aureus H5996/08 after 48 hrs by broth microdilution method; format: functional; settings: H5996/08, 48 h; method in brief: as §2
[19] = system: Trichophyton mentagrophytes; experiment: Antifungal activity against Trichophyton mentagrophytes after 48 hrs by broth microdilution method; format: functional
[20] = system: Enterococcus sp.; experiment: Antibacterial activity against Enterococcus sp. J14365/08 after 48 hrs by broth microdilution method; format: functional; settings: J14365/08, 48 h; method in brief: as §2
[21] = system: Mycobacterium kansasii; experiment: Antimycobacterial activity against Mycobacterium kansasii 235/80 after 14 days by micromethod; format: functional; settings: 235/80, 336 h; method in brief: as §1
[22] = system: Mycobacterium kansasii; experiment: Antimycobacterial activity against Mycobacterium kansasii 235/80 after 7 days by micromethod; format: functional; settings: 235/80, 168 h; method in brief: as §1
[23] = system: Lichtheimia corymbifera; experiment: Antifungal activity against Absidia corymbifera 272 after 24 hrs by broth microdilution method; format: functional; settings: Lichtheimia corymbifera, 272, 24 h
[24] = system: Candida tropicalis; experiment: Antifungal activity against Candida tropicalis 156 after 24 hrs by broth microdilution method; format: functional; settings: Candida tropicalis, 156, 24 h
[25] = system: Mycobacterium kansasii; experiment: Antimycobacterial activity against Mycobacterium kansasii 6509/96 after 14 days by micromethod; format: functional; settings: 6509/96, 336 h; method in brief: as §1
[26] = system: Staphylococcus epidermidis; experiment: Antibacterial activity against Staphylococcus epidermidis H6966/08 after 48 hrs by broth microdilution method; format: functional; settings: H6966/08, 48 h; method in brief: as §2
[27] = system: Candida albicans; experiment: Antifungal activity against Candida albicans ATCC 44859 after 24 hrs by broth microdilution method; format: functional; settings: ATCC 44859, 24 h
[28] = system: Klebsiella pneumoniae; experiment: Antibacterial activity against Klebsiella pneumoniae D11750/08 after 24 hrs by broth microdilution method; format: functional; settings: D11750/08, 24 h; method in brief: as §2
[29] = system: Enterococcus sp.; experiment: Antibacterial activity against Enterococcus sp. J14365/08 after 24 hrs by broth microdilution method; format: functional; settings: J14365/08, 24 h; method in brief: as §2
[30] = system: Mycobacterium tuberculosis; experiment: Antimycobacterial activity against Mycobacterium tuberculosis H37Rv 331/88 after 14 days by micromethod; format: functional; settings: H37Rv 331/88, 336 h; method in brief: as §1
[31] = Selectivity index, ratio of IC50 for human PBMC to MIC for Mycobacterium tuberculosis H37Rv 331/88 after 14 days; format: functional
Method in brief: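 SI = PBMC IC50 (MTT cytotoxicity) divided by the MIC against the named M. tuberculosis strain. MIC taken after 14 days of incubation at 37 °C by the micromethod.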

[32] = system: Trichosporon beigelii; experiment: Antifungal activity against Trichosporon beigelii 1188 after 24 hrs by broth microdilution method; format: functional; settings: Trichosporon beigelii, 1188, 24 h
[33] = system: Staphylococcus epidermidis; experiment: Antibacterial activity against Staphylococcus epidermidis H6966/08 after 24 hrs by broth microdilution method; format: functional; settings: H6966/08, 24 h; method in brief: as §2
[34] = system: Mycobacterium kansasii; experiment: Antimycobacterial activity against Mycobacterium kansasii; format: functional
[35] = system: Mycobacterium avium; experiment: Antimycobacterial activity against multidrug-resistant Mycobacterium avium 330/88 after 21 days by micromethod; format: functional; settings: 330/88, 504 h; method in brief: as §1
[36] = system: Candida albicans; experiment: Antifungal activity against Candida albicans ATCC 44859 after 48 hrs by broth microdilution method; format: functional; settings: ATCC 44859, 48 h
[37] = system: Nakaseomyces glabratus; experiment: Antifungal activity against Candida glabrata 20/I after 24 hrs by broth microdilution method; format: functional
[38] = system: Escherichia coli; experiment: Antibacterial activity against Escherichia coli CCM 4517 after 48 hrs by broth microdilution method; format: functional; settings: CCM 4517, 48 h; method in brief: as §2
[39] = system: Mycobacterium kansasii; experiment: Antimycobacterial activity against Mycobacterium kansasii 235/80 after 21 days by micromethod; format: functional; settings: 235/80, 504 h; method in brief: as §1
[40] = system: Klebsiella pneumoniae; experiment: Antibacterial activity against Klebsiella pneumoniae D11750/08 after 48 hrs by broth microdilution method; format: functional; settings: D11750/08, 48 h; method in brief: as §2
[41] = system: Mycobacterium tuberculosis; experiment: Antimycobacterial activity against drug-sensitive Mycobacterium tuberculosis; format: functional
[42] = system: Staphylococcus aureus; experiment: Antibacterial activity against methicillin-resistant Staphylococcus aureus H5996/08 after 24 hrs by broth microdilution method; format: functional; settings: H5996/08, 24 h; method in brief: as §2
[43] = system: Mycobacterium kansasii; experiment: Antimycobacterial activity against Mycobacterium kansasii 6509/96 after 21 days by micromethod; format: functional; settings: 6509/96, 504 h; method in brief: as §1
[44] = system: Lichtheimia corymbifera; experiment: Antifungal activity against Absidia corymbifera 272 after 48 hrs by broth microdilution method; format: functional; settings: Lichtheimia corymbifera, 272, 48 h

SMILES: CC(=O)N[C@@H](Cc1ccccc1)C(=O)Oc1ccc(Cl)cc1C(=O)Nc1ccc(C(F)(F)F)cc1
- MIC [1]: 125 µM (≈ 63.1 µg/mL)
- MIC [2]: > 125 µM
- IC50 [3]: 12.2 µM
- MIC [4]: > 125 µM
- MIC [5]: > 125 µM
- MIC [6]: > 125 µM
- MIC [7]: 0.5 µM (≈ 0.252 µg/mL)
- MIC [8]: 1 µM (≈ 0.505 µg/mL)
- MIC [9]: 62.5 µM (≈ 31.6 µg/mL)
- MIC [10]: 125 µM (≈ 63.1 µg/mL)
- MIC [11]: > 125 µM
- logP [12]: 4.92
- MIC [13]: 1 µM (≈ 0.505 µg/mL)
- MIC [14]: 0.98 µM (≈ 0.495 µg/mL)
- MIC [15]: > 125 µM
- MIC [16]: 1.95 µM (≈ 0.985 µg/mL)
- MIC [17]: 4 µM (≈ 2.02 µg/mL)
- MIC [18]: 7.81 µM (≈ 3.94 µg/mL)
- MIC [19]: > 125 µM
- MIC [20]: > 125 µM
- MIC [21]: 1 µM (≈ 0.505 µg/mL)
- MIC [22]: 0.5 µM (≈ 0.252 µg/mL)
- MIC [23]: > 125 µM
- MIC [24]: > 125 µM
- MIC [25]: 2 µM (≈ 1.01 µg/mL)
- MIC [26]: 3.9 µM (≈ 1.97 µg/mL)
- MIC [27]: > 125 µM
- MIC [28]: > 125 µM
- MIC [29]: 31.2 µM (≈ 15.8 µg/mL)
- MIC [30]: 0.25 µM (≈ 0.126 µg/mL)
- Selectivity Index [31]: 48.8
- MIC [32]: 125 µM (≈ 63.1 µg/mL)
- MIC [33]: 0.98 µM (≈ 0.495 µg/mL)
- MIC [34]: 1 µM (≈ 0.505 µg/mL)
- MIC [35]: 4 µM (≈ 2.02 µg/mL)
- MIC [36]: > 125 µM
- MIC [37]: > 125 µM
- MIC [38]: > 125 µM
- MIC [39]: 2 µM (≈ 1.01 µg/mL)
- MIC [40]: > 125 µM
- MIC [41]: 1 µM (≈ 0.505 µg/mL)
- MIC [42]: 0.98 µM (≈ 0.495 µg/mL)
- MIC [43]: 2 µM (≈ 1.01 µg/mL)
- MIC [44]: > 125 µM
